rCAG RNA binder: binds r(CAG) RNA repeats; r(CAG) RNA repeat, TO-PRO-1 dye displacement fluorescence; 370,000 compounds, 1.3% hits; inhibition, % at 3 µM;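 active = inhibition above the plate cutoff, the mean of all test compounds on that plate plus 3 SD, cut at about 35% in these data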;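 note: 0% = DMSO alone and 100% = 100 µM mitoxantrone as full dye displacement; higher means more dye released from RNA so lower well fluorescence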
SIAE inh: blocks human sialic acid acetylesterase; SIAE FP-Rh probe binding, fluorescence polarization; inhibition, % at 9.66 µM; 370,000 compounds, 0.69% hits; AID 1053197;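 active = inhibition above a cutoff: mean of compounds within the control limits plus 3 SD of those, cut at about 17% in these data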;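 note: 0% = plate median of compound wells and 100% = probe without SIAE protein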
TCR-CD3 inh: blocks the human TCR-CD3 interaction. TAMRA-labeled TCR probe fluorescence, biochemical. inhibition, % at 9.4 µM. 360,000 compounds, 0.37% hits; in the data active = inhibition above about 19%;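 note: recombinant mutant TCR 2C K166C tagged with TAMRA read by polarization; 0% = receptor in buffer alone and 100% = receptor with positive control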
HTRA1 inh: blocks human HTRA1 serine peptidase; inhibition, % at 5.96 µM; 340,000 compounds, 0.5% hits; recombinant HTRA1, FP-rhodamine activity-based probe, fluorescence polarization; Q92743; in the data active = inhibition above about 36%;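 note: 0% = enzyme with DMSO and 100% = wells lacking enzyme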
PRMT1 FP inh: PRMT1 (human) inhibition, primary screen | Q99873 | recombinant PRMT1, activity-based probe fluorescence polarization | inhibition, % at 2.79 µM | 370,000 compounds, 1.3% hits | AID 652257;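 active = inhibition above about 21% made by adding two undisclosed values, limit read from the data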
ABHD4 inh: inhibits mouse alpha/beta hydrolase domain 4 | 370,000 compounds, 0.54% hits | purified mABHD4, FP-Rh probe fluorescence polarization | Q8VD66 | AID 720543 | inhibition, % at 8.92 µM;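 active = inhibition exceeding the mean over every tested compound plus 3 SD, cut at about 30% in these data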;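 note: 0% = plate median of compound wells and 100% = S159A mutant with DMSO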
Target sequence (Q8VD66 whole entry, looked up, the tested form may be a part): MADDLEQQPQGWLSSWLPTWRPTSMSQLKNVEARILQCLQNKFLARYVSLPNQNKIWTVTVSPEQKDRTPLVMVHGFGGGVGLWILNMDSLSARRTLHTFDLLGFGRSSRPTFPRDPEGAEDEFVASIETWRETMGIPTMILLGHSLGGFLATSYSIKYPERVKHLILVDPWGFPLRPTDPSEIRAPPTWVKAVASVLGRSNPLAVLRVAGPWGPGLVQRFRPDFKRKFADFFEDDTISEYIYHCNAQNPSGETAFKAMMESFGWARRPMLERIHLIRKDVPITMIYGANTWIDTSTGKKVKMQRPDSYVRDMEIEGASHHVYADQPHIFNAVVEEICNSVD
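Test system: mABHD4 protein | Buffer or medium: HEPES pH 7.0 buffer, 150 mM NaCl, 0.01% Pluronic F-127 | Probe or stimulus: FP-Rh fluorescent activity-based probe, added after compound pre-incubation | Timing: Pre-incubation 45 min, probe exposure 60 min, at 25 °C | Technique: Fluorescence polarization, excitation 525 nm, emission 598 nm, BODIPY TMR filters | Repeats: Single well per compound (singlicate)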
rCAG binder conf: r(CAG) RNA repeat binding, confirmation. 4,300 compounds, 70% hits. shares compounds with rCAG RNA binder. TO-PRO-1 dye displacement fluorescence. inhibition, % at 3 µM;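 active = inhibition above a per-plate cutoff, the mean inhibition of sample wells plus 3 SD, cut at about 35% in these data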;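 note: loss of TO-PRO-1 fluorescence as compound displaces dye from 1x1 AA loop RNA; 0% = DMSO only wells and 100% = 100 µM mitoxantrone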
DNA CAG counter: disrupts DNA CAG TO-PRO-1 complex, flagging rCAG hits. shares compounds with rCAG RNA binder. d(CAG) DNA oligo TO-PRO-1 dye displacement, fluorescence. inhibition, % at 3 µM. 4,300 compounds, 94% hits;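 active = inhibition above its plate's cutoff, the mean test-well inhibition plus 3 SD, cut at about 4.8% in these data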;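 note: 0% = DNA dye mix with DMSO and 100% = 100 µM mitoxantrone; hits displace the dye from DNA and so lower well fluorescence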
Numbers without * were called inactive. In the library only some 3.5% were active in any assay of this set; here they are far more common.

Results for CN(C)S(=O)(=O)c1cccc(C(=O)N/N=C\c2ccnc3ccccc23)c1 ?
rCAG RNA binder: 2; SIAE inh: -22; PRMT1 FP inh: -5; ABHD4 inh: -13

Results for COc1ccc(NC(=O)c2cc3c(C)nn(-c4ccccc4)c3s2)cc1 ?
rCAG RNA binder: 16; SIAE inh: -31; PRMT1 FP inh: 3; ABHD4 inh: -25

How did O=C(NCC(c1cccs1)N1CCOCC1)c1ccccc1NS(=O)(=O)c1ccc(Cl)cc1 (stereo unspecified) do in these assays?
rCAG RNA binder: 50*; SIAE inh: -12; TCR-CD3 inh: -1; HTRA1 inh: -10; PRMT1 FP inh: 1; ABHD4 inh: -2; rCAG binder conf: 61*; DNA CAG counter: 23*

What do the screens show for `C=CCN1C(=O)[C@@H](CC(=O)NCc2ccc(OC)c(OC)c2)[C@]2(C(=O)OC)CCCCC=C12`?
rCAG RNA binder: 2; SIAE inh: 3; PRMT1 FP inh: 3; ABHD4 inh: -4

What do the screens show for `COc1cc(NC(C)CCCNC(C)C)c2ncccc2c1OC` (stereo unspecified)?
rCAG RNA binder: 3; SIAE inh: 9; TCR-CD3 inh: 2; HTRA1 inh: 6; PRMT1 FP inh: 2; ABHD4 inh: 16

What do the screens show for `Cc1ccc(N=C2C(=O)Nc3ccccc32)cc1`?
rCAG RNA binder: 0; SIAE inh: 3; TCR-CD3 inh: 5; HTRA1 inh: 2; PRMT1 FP inh: -1; ABHD4 inh: 1

How did C=CCn1c(SCC(=O)NCCCC)nc2scc(-c3ccco3)c2c1=O do in these assays?
rCAG RNA binder: 1; SIAE inh: -4; TCR-CD3 inh: -1; HTRA1 inh: -10; PRMT1 FP inh: 5; ABHD4 inh: -20

Results for C=CCN1C(=O)[C@@H](CC(=O)N2CCCCC2)[C@]2(C(=O)OCC)CCCCC/C=C/12 ?
rCAG RNA binder: 0; SIAE inh: 0; PRMT1 FP inh: -2; ABHD4 inh: 4

Results for Cc1ccc(NC(=O)CN(C)C(=O)c2cccnc2Nc2cccc(C(F)(F)F)c2)cc1 ?
rCAG RNA binder: 44*; SIAE inh: -26; TCR-CD3 inh: 4; HTRA1 inh: -55; PRMT1 FP inh: -2; ABHD4 inh: -27; rCAG binder conf: 16; DNA CAG counter: 5.8*

Results for Nn1c(SCC(=O)Nc2ccccc2-c2ccccc2)nnc1-c1cc(-c2ccc(Cl)cc2)n[nH]1 ?
rCAG RNA binder: 10; SIAE inh: -10; PRMT1 FP inh: 1; ABHD4 inh: -21

What do the screens show for `COc1ccc(Cl)cc1Nc1nc(-c2sc(NC(=O)c3ccco3)nc2C)cs1`?
rCAG RNA binder: 35*; SIAE inh: -22; TCR-CD3 inh: 4; HTRA1 inh: 0; PRMT1 FP inh: -1; ABHD4 inh: 16; rCAG binder conf: 34; DNA CAG counter: 17*

How did COC(=O)c1ccc(S(=O)(=O)N2CCC(NC(=O)CCC3CCCC3)CC2)cc1 do in these assays?
rCAG RNA binder: 0; SIAE inh: -5; PRMT1 FP inh: -5; ABHD4 inh: 4

What do the screens show for `C=CCNc1nc2ccccc2nc1NS(=O)(=O)c1ccc(Br)cc1`?
rCAG RNA binder: 49*; SIAE inh: 5; TCR-CD3 inh: 7; HTRA1 inh: -2; PRMT1 FP inh: 0; ABHD4 inh: -8; rCAG binder conf: 42*; DNA CAG counter: 9.8*

Results for COc1ccc(/C=N/NC(=O)c2ccc(O)cc2O)cc1CSc1ccccn1 ?
rCAG RNA binder: 36*; SIAE inh: 8; TCR-CD3 inh: 14; HTRA1 inh: -14; PRMT1 FP inh: 2; ABHD4 inh: -51; rCAG binder conf: 32; DNA CAG counter: 12*

Results for CC(=O)Nc1ccc(S(=O)(=O)NC2(C(F)(F)F)NC(=O)N(CC(C)C)C2=O)cc1 (stereo unspecified) ?
rCAG RNA binder: 0; SIAE inh: -3; TCR-CD3 inh: 5; HTRA1 inh: -7; PRMT1 FP inh: -1; ABHD4 inh: 1
